Measurements reported in PMC5614578 (Biochemistry and Biophysics Reports, 2017).
Entries after “also recorded” stand apart in the source; their conditions may differ. Like-named read-outs stand apart in the source and are kept apart here.

B1: HIV-1 Tat1–86 protein: HIV-1 Tat1–86 protein obtained from Diatheva, microglia activator (protein, UniProt P04608 1-86, looked up)
Protein Tat: MEPVDPRLEPWKHPGSQPKTACTNCYCKKCCFHCQVCFITKALGISYGRKKRRQRRRAHQNSQTHQASLSKQPTSQPRGDPTGPKE

Experiments:
[1] = target: T1, System xC^- cystine/glutamate antiporter (SXC) (Rattus norvegicus, UniProt A0A8I6AB70); test: LPS-induced glutamate release from primary microglia; type: cell-based; details: for Inhibition of LPS-induced glutamate release (result in words): LPS-treated rat primary microglia
T1 sequence (A0A8I6AB70 1-502): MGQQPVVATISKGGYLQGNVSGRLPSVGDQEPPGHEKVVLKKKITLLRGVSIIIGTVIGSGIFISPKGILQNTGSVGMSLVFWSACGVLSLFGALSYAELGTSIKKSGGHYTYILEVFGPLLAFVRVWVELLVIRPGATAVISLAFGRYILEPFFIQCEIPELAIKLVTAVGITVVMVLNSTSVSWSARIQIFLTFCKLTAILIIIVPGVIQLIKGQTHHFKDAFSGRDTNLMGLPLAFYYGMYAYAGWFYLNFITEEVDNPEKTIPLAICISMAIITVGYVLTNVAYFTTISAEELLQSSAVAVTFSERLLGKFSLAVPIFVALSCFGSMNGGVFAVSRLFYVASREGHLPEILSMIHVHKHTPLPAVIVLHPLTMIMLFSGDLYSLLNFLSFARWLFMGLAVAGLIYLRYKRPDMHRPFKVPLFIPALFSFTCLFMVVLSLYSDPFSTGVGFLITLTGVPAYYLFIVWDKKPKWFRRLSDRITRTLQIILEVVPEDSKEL
T1 sequence (Q794F9 whole entry partner): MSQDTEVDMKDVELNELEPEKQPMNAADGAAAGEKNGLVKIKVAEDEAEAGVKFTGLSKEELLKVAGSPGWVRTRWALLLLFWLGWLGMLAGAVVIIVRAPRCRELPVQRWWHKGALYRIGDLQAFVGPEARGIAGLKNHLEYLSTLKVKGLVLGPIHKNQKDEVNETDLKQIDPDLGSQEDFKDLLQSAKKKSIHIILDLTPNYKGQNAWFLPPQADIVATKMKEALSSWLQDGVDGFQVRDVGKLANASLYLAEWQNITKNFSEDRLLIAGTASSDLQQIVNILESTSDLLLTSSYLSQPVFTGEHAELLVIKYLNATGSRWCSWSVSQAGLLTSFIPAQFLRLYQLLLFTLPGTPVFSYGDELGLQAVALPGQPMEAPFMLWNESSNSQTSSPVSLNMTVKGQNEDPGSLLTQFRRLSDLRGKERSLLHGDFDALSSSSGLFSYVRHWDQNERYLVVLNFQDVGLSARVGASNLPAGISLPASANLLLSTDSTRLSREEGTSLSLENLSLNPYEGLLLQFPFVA
In short: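 Rat primary microglia were taken from 14–21-day mixed glial cultures of 1–2-day pup brains by shaking at 200 rpm for 2 h at 37 °C. Cells were plated at 50,000/well on poly-D-Lys and switched after 24 h to serum-free, phenol red-free DMEM with 2 mM glutamine and 0.2 mM cystine. Test compound (8 concentrations, 10 pM–100 μM, 0.1% DMSO final, duplicate or triplicate) was added 15 min before 1 μg/ml LPS for 24 h. Extracellular glutamate was read by enzyme-coupled Amplex UltraRed fluorescence against a glutamate standard curve, with cell-free counter-screens.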

[2] = target: T1, System xC^- cystine/glutamate antiporter (SXC); test: [14C]-cystine uptake by LPS-activated primary microglia; type: cell-based
In short: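 Microglia were exposed for 24 h to HBSS or LPS (in HBSS) in DMEM with 0.2 mM cystine. An aliquot of that medium was checked for glutamate release to confirm activation. Medium was then replaced and uptake was measured over 15 min in EBSS with [¹⁴C]-cystine tracer (45 μCi/μmol, 10 μM), with LPS ± test compound. Specific uptake was obtained by subtracting a background control. Values average at least four determinations.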

ferroptosis = details: read-out: EC50 for induction of ferroptosis; cited from earlier work
[3] = target: T1, System xC^- cystine/glutamate antiporter (SXC); details: 1 mM; used for background control; stated as known, no reference given; cited from earlier work
rat primary microglia = type: cell-based; details: 24 h treatment; Pam3CSK4 10 µg/ml, poly I:C 50 µg/ml, Tat 1 µM, LPS 1 µg/ml
In short: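 Primary microglia were isolated from neonatal rat mixed glial cultures by shaking and kept in serum-free, phenol red-free DMEM with 2 mM glutamine and 0.2 mM cystine. Cells were stimulated for 24 h with the activator. Extracellular glutamate was quantified by enzyme-coupled Amplex UltraRed fluorescence against a standard curve, linear over 0.5–64 μM glutamate.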

Molecule	Inhibition of LPS-induced glutamate release (result in words) [1]	Inhibition of cystine uptake (result in words) [2]	other results
CC(C)Oc1ccccc1-n1c(CN2CCN(C(=O)COc3ccc(Cl)cc3)CC2)nc2ccccc2c1=O [13MEW76]	did not affect inhibitory activity		
CCOc1ccccc1-n1c(C(C)N2CCN(C(=O)COc3ccccc3)CC2)nc2ccccc2c1=O (stereo not shown) [35MEW13]	abolished inhibitory activity		
CCOc1ccccc1-n1c(C(C)N2CCN(C(C)=O)CC2)nc2ccccc2c1=O (stereo not shown) [Erastin A8]	abolished inhibitory activity; also recorded: inactive	inactive	
N[C@@H](C(=O)O)c1ccc(C(=O)O)cc1 [R-4CPG]	failed to inhibit	failed to inhibit	Inhibition of cystine uptake (result in words) ([2]; listed as (R)-4-CPG): did not inhibit; Inhibition of LPS-induced glutamate release (result in words) ([1]; listed as (R)-4-CPG): did not inhibit
N[C@H](C(=O)O)c1ccc(C(=O)O)cc1 [S-4CPG, (S)-4-carboxyphenyl glycine]	blocked	blocked	
CCOc1ccccc1-n1c(C(C)N2CCN(C(=O)COc3ccc(Cl)cc3)CC2)nc2ccccc2c1=O (stereo not shown) [erastin]	blocked	blocked	EC50 [1]: 130 ± 40 nM; EC50 (ferroptosis): 1200 nM
O=C(O)c1cc(/N=N/c2ccc(S(=O)(=O)Nc3ccccn3)cc2)ccc1O [sulfasalazine]	blocked	blocked	Inhibition of SXC activity (result in words) [3]: completely inhibit
polyinosinic: polycytidylic acid [poly I:C]			Induction of glutamate release (result in words) (rat primary microglia): Significant glutamate release
B1			Induction of glutamate release (result in words) (rat primary microglia): Significant glutamate release
